Source: ChEMBL document CHEMBL3244246, “2-Substituted derivatives of 9-alpha-D-arabinofuranosyladenine and 9-alpha-D-arabinofuranosyl-8-azaadenine” (J Med Chem, 1977)
Activity calls are given as the source filed them. No cut-off for these calls is given here.

Key:
Human rhinovirus 1A = assay: Antiviral activity against Human rhinovirus 1A 2060 infected in human KB cells assessed as inhibition of virus-induced cytopathogenicity measured at 4 days post-virus infection by Microtest 2 plate based microscopic analysis; assay type: functional, organism-based
Procedure, shortened: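 Rhinovirus in KB cells under BME with 5% fetal bovine serum, challenged at 32 CCID50 per well alongside compound. Seven half-log concentrations spanning cytotoxic to noncytotoxic, triplicate. Cell, virus and drug-cytotoxicity controls included. Plates sealed, held at 33 °C. Cpe reduction examined microscopically after 4 days; virus rating (VR) computed from cpe inhibition and cytotoxicity.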

Human alphaherpesvirus 1 = assay: Antiviral activity against Herpes simplex virus 1 HF infected in human Hep2 cells assessed as inhibition of virus-induced cytopathogenicity measured at 4 days post-virus infection by Microtest 2 plate based microscopic analysis; assay type: functional, organism-based; settings: HEp-2
Procedure, shortened: (§1)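 Cells pregrown in microplates in BME (double vitamins/amino acids, 5% FBS). Medium replaced with compound-containing medium plus virus giving 32 CCID50 per well. Seven concentrations, half-log steps from cytotoxic to noncytotoxic, in triplicate. Cell, virus and cytotoxicity controls run alongside. Incubated 37 °C; cpe reduction judged microscopically at 4 days. Virus rating (VR) derived from cpe inhibition and cytotoxicity.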

Human adenovirus 2 = assay: Antiviral activity against Human adenovirus 2 Adenoid-6 infected in human KB cells assessed as inhibition of virus-induced cytopathogenicity measured at 4 days post-virus infection by Microtest 2 plate based microscopic analysis; assay type: functional, organism-based; procedure, shortened: as §1
[1] = tested on: Respiratory syncytial virus; assay: Antiviral activity against Respiratory syncytial virus Long infected in human Hep2 cells assessed as inhibition of virus-induced cytopathogenicity measured at 4 days post-virus infection by Microtest 2 plate based microscopic analysis; assay type: functional, organism-based; settings: HEp-2; procedure, shortened: as §1
Human alphaherpesvirus 3 = assay: Antiviral activity against Varicella zoster virus Ellen infected in human WI-38 cells assessed as inhibition of virus-induced cytopathogenicity measured at 7 days post-virus infection by […] microscopic analysis; assay type: functional, organism-based
Procedure, shortened: (§2)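 Diploid human embryonic lung fibroblasts, 7-day-old monolayers in tubes, MEM plus 2% fetal bovine serum. Compound added in fresh medium (triplicate), then ~32 CCID50 virus per culture. Incubated 37 °C; medium replaced with fresh drug-containing medium at 48 h and again 48 h later. Cytotoxicity, virus and cell controls included. Cpe scored microscopically at day 7; virus rating (VR) calculated from cpe inhibition and drug cytotoxicity.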

Cytomegalovirus = assay: Antiviral activity against Cytomegalovirus AD 169 infected in human WI-38 cells assessed as inhibition of virus-induced cytopathogenicity measured at 7 days post-virus infection by […] microscopic analysis; assay type: functional, organism-based; procedure, shortened: as §2
[2] = Virus rating for antiviral activity against Herpes simplex virus 1 HF infected in human Hep2 cells assessed as inhibition of virus-induced cytopathic effect taking into account cytotoxicity against human Hep2 cells

Row | Structure (SMILES) | inhibition (Human rhinovirus 1A) | inhibition (Human alphaherpesvirus 1) | inhibition (Human adenovirus 2) | inhibition [1] | inhibition (Human alphaherpesvirus 3) | inhibition (Cytomegalovirus) | virus rating [2]
1 | [N-]=[N+]=Nc1nc(N)c2nnn([C@H]3O[C@H](CO)[C@@H](O)[C@@H]3O)c2n1 | inactive | inactive | inactive | inactive | inactive | inactive | 
2 | CSc1nc(N)c2nnn([C@H]3O[C@H](CO)[C@@H](O)[C@@H]3O)c2n1 | inactive | inactive | inactive | inactive | inactive | inactive | 
3 | COc1nc(N)c2nnn([C@H]3O[C@H](CO)[C@@H](O)[C@@H]3O)c2n1 | inactive | inactive | inactive | inactive | inactive | inactive | 
4 | NNc1nc(N)c2nnn([C@H]3O[C@H](CO)[C@@H](O)[C@@H]3O)c2n1 | inactive | inactive | inactive | inactive | inactive | inactive | 
5 | CSc1nc(N)c2ncn([C@H]3O[C@H](CO)[C@@H](O)[C@@H]3O)c2n1 | inactive | inactive | inactive | inactive | inactive | inactive | 
6 | Nc1ncnc2c1ncn2[C@H]1O[C@H](CO)[C@@H](O)[C@@H]1O |  |  |  |  |  |  | 0.6
7 | Nc1ncnc2c1nnn2[C@H]1O[C@H](CO)[C@@H](O)[C@@H]1O |  |  |  |  |  |  | 1
8 | COc1nc(N)c2ncn([C@H]3O[C@H](CO)[C@@H](O)[C@@H]3O)c2n1 | inactive | inactive | inactive | inactive | inactive | inactive | 
9 | NNc1nc(N)c2ncn([C@H]3O[C@H](CO)[C@@H](O)[C@@H]3O)c2n1 | inactive | inactive | inactive | inactive | inactive | inactive | 
10 | CS(=O)(=O)c1nc(N)c2nnn([C@H]3O[C@H](CO)[C@@H](O)[C@@H]3O)c2n1 | inactive | inactive | inactive | inactive | inactive | inactive | 
